Tests used:
[1] = test system: V79; test: In vitro concentration required to kill hypoxic cells V79-379A cells; format: functional, Cricetulus griseus
[2] = test system: Mus musculus; test: compound was evaluated in vivo in mice bearing [KHT] tumor cells at 90 mg kg-1 drug dose. MTD is the […].; format: functional
[3] = test system: Mus musculus; test: compound was evaluated in vivo in mice bearing [KHT] tumor cells at 50 mg kg-1 drug dose. MTD is the […].; format: functional
[4] = test system: Mus musculus; test: compound was evaluated in vivo in mice bearing [KHT] tumor cells at 20 mg kg-1 drug dose. MTD is the […].; format: functional
[5] = test system: Mus musculus; test: compound was evaluated in vivo in mice bearing [RIF-1] tumor cells for the relative surviving fraction of cells at 90 mg kg-1 drug dose.; format: functional
Summary of the method: (§1)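 Mice bearing RIF-1 or KHT murine sarcomas. Maximum tolerated dose (MTD) established for each drug. Drug given alone at MTD, or at 20 or 50 mg kg-1 combined with a single X-ray dose: 15 Gy for RIF-1, 10 Gy for KHT. Radiation dose chosen to kill most oxic tumor cells. Read-out was tumor cell surviving fraction relative to untreated control, reported as mean.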

[6] = Hypoxic cytotoxic ratios of the concentration required to kill 50% of the aerobic cells and concentration required to kill hypoxic cells; format: cell-based, Cricetulus griseus; details: chinese hamster, V79 cells; read-out: HCR
[7] = test system: Mus musculus; test: compound was evaluated in vivo in mice bearing [RIF-1] tumor cells 90 mg kg-1 drug dose. MTD is the […].; format: functional
[8] = test system: V79; test: In vitro concentration required to kill 50% of the aerobic cells; format: functional, Cricetulus griseus
[9] = test system: Mus musculus; test: compound was evaluated in vivo in mice bearing [RIF-1] tumor cells at 50 mg kg-1 drug dose. MTD is the […].; format: functional
[10] = test system: Mus musculus; test: compound was evaluated in vivo in mice bearing [KHT] tumor cells for the relative surviving fraction of cells at 90 mg kg-1 drug dose.; format: functional; summary of the method: as §1
[11] = test system: Mus musculus; test: compound was evaluated in vivo in mice bearing [RIF-1] tumor cells for the relative surviving fraction of cells at 20 mg kg-1 drug dose.; format: functional; summary of the method: as §1
[12] = test system: Mus musculus; test: compound was evaluated in vivo in mice bearing [KHT] tumor cells for the relative surviving fraction of cells at 20 mg kg-1 drug dose.; format: functional; summary of the method: as §1
[13] = test system: Mus musculus; test: compound was evaluated in vivo in mice bearing [RIF-1] tumor cells for the relative surviving fraction of cells at 50 mg kg-1 drug dose.; format: functional; summary of the method: as §1
[14] = test system: Mus musculus; test: compound was evaluated in vivo in mice bearing [RIF-1] tumor cells at 20 mg kg-1 drug dose. MTD is the […].; format: functional
[15] = test system: Mus musculus; test: compound was evaluated in vivo in mice bearing [KHT] tumor cells for the relative surviving fraction of cells at 50 mg kg-1 drug dose.; format: functional; summary of the method: as §1
[16] = test system: Mus musculus; test: compound was evaluated in vivo in mice bearing [KHT] murine sarcoma tumor cells at 100 mg kg-1 drug dose. MTD is the […].; format: functional
[17] = test system: Mus musculus; test: compound was were evaluated in vivo in mice bearing [KHT] murine sarcoma tumor cells at 100 mg kg-1 drug dose. MTD is the […].; format: functional
[18] = test system: Mus musculus; test: compound was evaluated in vivo in mice bearing [RIF-1] murine sarcoma tumor cells at 100 mgkg-1 drug dose. MTD is the […].; format: functional
[19] = test system: Mus musculus; test: compound was evaluated in vivo mice bearing [RIF-1] murine sarcoma tumor cells at 100 mgkg-1 drug dose. MTD is the […].; format: functional
[20] = test system: V79; test: In vitro concentration required to kill hypoxic cells V79-379A cells was determined for all the compounds using the MTT(3-(4,5-dimethylthiazol-2-y1)-2,5-diphenyl-2H-tetrazolium bromide) assay; format: functional, Cricetulus griseus
[21] = hypoxic cytotoxic ratios (HCR) of the concentration required to kill 50% of the aerobic cells and concentration required to kill hypoxic cells; details: read-out: HCR
[22] = test system: V79; test: In vitro concentration required to kill 50% of the aerobic cells under the conditions of the assay; format: functional, Cricetulus griseus

SMILES | C50 [1] [µM] | selectivity ratio [6] | C50 [8] [µM] | also measured
Cc1c(CO)c2c(n1C)C(=O)C=C(N1CC1C)C2=O (stereo not drawn) | 0.5 | 188 | 94 | MTD [2]: 90 mg/kg; MTD [3]: 90 mg/kg; MTD [4]: 90 mg/kg; Mean relative surviving fraction [5]: 0.02; MTD [7]: 90 mg/kg; MTD [9]: 90 mg/kg; Mean relative surviving fraction [10]: 0.15; Mean relative surviving fraction [11]: <0.0001; Mean relative surviving fraction [12]: 0.008; Mean relative surviving fraction [13]: <0.0001; MTD [14]: 90 mg/kg; Mean relative surviving fraction [15]: 0.005
COC1=CC(=O)c2c(c(COC(N)=O)cn2C)C1=O | 0.037 | 83.8 | 3.1 | 
COC(=O)c1c2c(n(C)c1C(C)C)C(=O)C=C(OC)C2=O | 150 | 1 | 150 | 
Cn1c2c(c(CO)c1C1CC1)C(=O)C(N1CC1)=CC2=O | 0.0058 | 104 | 0.603 | MTD [16]: 100 mg/kg; MTD [17]: 100 mg/kg; MTD [18]: 100 mg/kg; MTD [19]: 100 mg/kg
COC1=CC(=O)c2c(c(COC(N)=O)c(C3CC3)n2C)C1=O | 0.44 | 65.9 | 29 | 
Cn1c2c(c(CO)c1C1CCCCC1)C(=O)C(N1CC1)=CC2=O | 0.93 | 37 | 34.5 | 
Cc1c(CO)c2c(n1C)C(=O)C=C(N1CC1)C2=O | 0.0116 | 12.8 | 0.149 | 
CC1CN1C1=CC(=O)c2c(c(COC(N)=O)c(C3CC3)n2C)C1=O (stereo not drawn) | 0.459 | 27.2 | 12.5 | 
CC(C)c1c(COC(N)=O)c2c(n1C)C(=O)C=C(N1CC1C)C2=O (stereo not drawn) | 0.87 | 23.7 | 20.6 | 
O=C1C(N2CC2)=CC(=O)c2c1c(CO)c1n2CC2CC12 (stereo not drawn) | 0.073 | 13.2 | 0.965 | 
COC1=CC(=O)c2c(c(CO)cn2C)C1=O | 240 | 0.92 | 220 | 
COC1=CC(=O)c2c(c(CO)c(C3CC3)n2C)C1=O | 820 | 0.65 | 540 | 
Cc1c(CO)c2c(n1C)C(=O)C=C(N1C(C)C1C)C2=O (stereo not drawn) | 14.2 | 14.2 | 202 | 
Cn1cc(CO)c2c1C(=O)C=C(N1CC1)C2=O | 0.0086 | 15.4 | 0.153 | 
NC(=O)OCc1c2c(n3c1C1CC1C3)C(=O)C=C(N1CC1)C2=O (stereo not drawn) | 0.003 |  | 0.003 | 
Cn1cc(COC(N)=O)c2c1C(=O)C=C(N1CC1)C2=O | 0.00013 | 1.46 | 0.00019 | 
Cn1c2c(c(COC(N)=O)c1C1CC1)C(=O)C(N1CC1)=CC2=O | 0.074 | 45 | 3.33 | 

SMILES | C50 [1] [µM] | selectivity ratio [6] | C50 [8] [µM] | also measured
COC(=O)c1c2c(n(C)c1C1CC1)C(=O)C=C(N1CC1)C2=O | 0.93 | 1.8 | 1.72 | 
CC(C)c1c(CO)c2c(n1C)C(=O)C=C(N1CC1)C2=O | 0.79 | 32.5 | 25.7 | 
COC1=CC(=O)c2c(c(C)c(C(C)C)n2C)C1=O | 0.657 | 1.88 | 1.236 | 
COC1=CC(=O)c2c(c(CO)c(C3CCCCC3)n2C)C1=O | 20.5 | 6 | 122.4 | 
COC(=O)c1c2c(n(C)c1C1CC1)C(=O)C=C(OC)C2=O | 59.8 | 1.7 | 103.5 | 
Cc1c2c(n(C)c1C(C)C)C(=O)C=C(N1CC1)C2=O |  |  |  | C50 [20]: 0.188 µM; selectivity ratio [21]: 1.77; C50 [22]: 0.333 µM
CC(C)c1c(CO)c2c(n1C)C(=O)C=C(N1CC1C)C2=O (stereo not drawn) | 13.9 | 9.2 | 127.8 | 
Cc1c(CO)c2c(n1C)C(=O)C=C(NCC(C)(C)O)C2=O | 500 | 2.5 | 1260 | 
COC1=CC(=O)c2c(c(COC(N)=O)c(C(C)C)n2C)C1=O | 0.117 | 179 | 20.9 | 
CC(C)c1c(COC(N)=O)c2c(n1C)C(=O)C=C(N1CC1)C2=O | 5.46 | 8.7 | 47.5 | 
COC1=CC(=O)c2c(c(CO)c(C(C)C)n2C)C1=O | 200 | 4 | 800 | 
COC1=CC(=O)c2c(c(CO)c3n2CC2CC32)C1=O (stereo not drawn) | 60.6 | 1.8 | 108.4 | 
CC1CN1C1=CC(=O)c2c(c(CO)c(C3CC3)n2C)C1=O (stereo not drawn) | 5.6 | 23.4 | 130 | 
COC1=CC(=O)c2c(c(CO)c(C)n2C)C1=O | 284.8 | 3.78 | 1077 | 
Cn1c(/C=C/CO)c(CO)c2c1C(=O)C=C(N1CC1)C2=O [APAZIQUONE] | 0.0038 | 50.3 | 0.19 | 
CO[C@@]12[C@H](COC(N)=O)C3=C(C(=O)C(C)=C(N)C3=O)N1C[C@@H]1N[C@@H]12 [MITOMYCIN] | 0.4 |  | 0.8 | 

Source: ChEMBL document CHEMBL1130096, “2-Cyclopropylindoloquinones and their analogues as bioreductively activated antitumor agents: structure-activity in vitro and efficacy in vivo” (J Med Chem, 1997)
